The results in this text go back to ChEMBL document CHEMBL1127424, “7-azetidinylquinolones as antibacterial agents. 2. Synthesis and biological activity of 7-(2,3-disubstituted-1-azetidinyl)-4-oxoquinoline- and -1,8-naphthyridine-3-carboxylic acids. Properties and structure-activity relationships of quinolones with an azetidine moiety” (J Med Chem, 1994).

≈ marks a conversion by molar mass, not a printed value.

A short description of data set [1]: AUC (0-4 hr) ug/ml/h. It counts as ADME, cell-free. The following applies: plasma. Also on record: time < 4 hr; concentration or dose not given beside the values. The method, boiled down:
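Mice dosed once orally at 50 mg/kg; blood taken from groups of six mice at 0.5, 1, 2 and 4 h. Serum drug assayed by disk agar diffusion bioassay (Bacillus subtilis ATCC 6633 on Seed Agar, 37 °C, 18 h), giving total activity.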

Data set [2] can be described thus: HPLC capacity factor (k'). It counts as ADME. In short, it runs like this: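 Ion-pair reversed-phase HPLC on ODS-2 (10 μm) at 45 °C. Mobile phase: 10 mM sodium heptanesulfonate plus 50 mM KH2PO4 (pH 3.5)–methanol 45:55, 1 mL/min. Samples at 100 μg/mL in DMF, injected in duplicate, UV 280 nm. k' = (tR − t0)/t0.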
Data set [3] has as its system Bacillus cereus. As to the kind of experiment: In vitro minimum inhibitory concentration for Bacillus cereus ATCC 11778. It counts as functional. The method, boiled down: (§1)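 Serial 2-fold agar dilution in Mueller Hinton medium, run alongside a reference quinolone. Inoculum adjusted to 10⁸ cfu/mL; compound range 0.007–16 μg/mL.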
Data set [4] has as its system Bacillus subtilis. As to the kind of experiment: In vitro minimum inhibitory concentration for Bacillus subtilis ATCC 6633. It counts as functional. In short, it runs like this: as §1
In data set [5] the test system is Escherichia coli. Nature of the data set: In vitro minimum inhibitory concentration for Escherichia coli ATCC 10799. It counts as functional. The method, boiled down: as §1
The subject of data set [6] is Enterobacter cloacae. Nature of the data set: In vitro minimum inhibitory concentration for Enterobacter cloacae ATCC 23355. It counts as functional.
In data set [7] the test system is Klebsiella pneumoniae. As to the kind of experiment: In vitro minimum inhibitory concentration to inhibit Klebsiella pneumoniae ATCC 10031. It counts as functional. In short, it runs like this: as §1
For data set [8], the system named is Mus musculus. As to the kind of experiment: Evaluation of efficacy on systemic infections Escherichia coli HM-42, after oral administration in mice. It counts as functional. The method, boiled down:
(§2)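 Single oral dose given immediately after infection, one of four doses per group, chosen from in vitro activity. Survival scored after one week. ED50 (total mg/kg protecting 50%) interpolated from survival rates.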

For data set [9], the system named is Mus musculus. Nature of the data set: Evaluation of efficacy on systemic infections Pseudomonas aeruginosa HS-116, after oral administration in mice. It counts as functional. In short, it runs like this: as §2
The subject of data set [10] is Mus musculus. Nature of the data set: Evaluation of efficacy on systemic infections Staphylococcus aureus HS-93, after oral administration in mice. It counts as functional. In short, it runs like this:
as §2

Data set [11] concerns Morganella morganii. As to the kind of experiment: In vitro minimum inhibitory concentration for Morganella morganii ATCC 8019. It counts as functional. The method, boiled down: as §1
Data set [12] has as its system Proteus vulgaris. Nature of the data set: In vitro minimum inhibitory concentration for Proteus vulgaris ATCC 8427. It counts as functional. In short, it runs like this: as §1
For data set [13], the system named is Staphylococcus epidermidis. Nature of the data set: In vitro minimum inhibitory concentration for Staphylococcus epidermidis ATCC 155-1. It counts as functional. In short, it runs like this:
as §1

In data set [14] the test system is Staphylococcus aureus. Nature of the data set: In vitro minimum inhibitory concentration for Staphylococcus aureus ATCC 25178. It counts as functional. The method, boiled down:
as §1

The test system of data set [15] is Enterococcus faecalis. As to the kind of experiment: In vitro minimum inhibitory concentration for Streptococcus faecalis ATCC 10541. It counts as functional. In short, it runs like this:
as §1

For data set [16], the system named is Pseudomonas aeruginosa. As to the kind of experiment: In vitro minimum inhibitory concentration for Pseudomonas aeruginosa ATCC 10145. It counts as functional. In short, it runs like this:
as §1

Data set [17] in a line: Solubility (buffer pH 7.4). It counts as physicochemical. As to conditions: read-out: S. In short, it runs like this: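 Excess solid shaken in 0.05 M phosphate buffer pH 7.4 for 24 h at 25 °C. Suspension filtered through 0.22 μm, discarding the first portion. Filtrate diluted in 0.1 N HCl or 0.1 N NaOH and read by UV at the compound's absorbance maximum.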

`C[C@@H]1[C@@H](CN)CN1c1cc2c(cc1F)c(=O)c(C(=O)O)cn2C1CC1`: the AUC in [1] is 0 ng·h/mL. The “Log k'” value in data set [2] was -0.0607. Also, the MIC was 1 µg/mL (≈ 2.9 µM) in data set [3]; 0.06 µg/mL (≈ 0.174 µM) in [4]; 0.12 µg/mL (≈ 0.347 µM) in [5]; 0.12 µg/mL (≈ 0.347 µM) in data set [6]; 0.06 µg/mL (≈ 0.174 µM) in data set [7]; 1 µg/mL (≈ 2.9 µM) in [11]. Moreover, the MIC in data set [12] was 1 µg/mL (≈ 2.9 µM); in data set [13] it was 0.25 µg/mL (≈ 0.724 µM); in data set [14] it was 0.25 µg/mL (≈ 0.724 µM); in [15], 1 µg/mL (≈ 2.9 µM); in data set [16], 2 µg/mL (≈ 5.79 µM). In addition, the ED50 stood at 60.5 mg/kg in data set [8], 355 mg/kg in data set [9] and 95 mg/kg in [10].

Regarding `C[C@H]1N(c2c(F)cc3c(=O)c(C(=O)O)cn(C4CC4)c3c2F)C[C@]1(C)N`, the AUC in data set [1] is 20600 ng·h/mL. Moreover, the “Log k'” value in data set [2] was 0.1312. For the same compound, the solubility in [17] was determined as 3.3 µg/mL (≈ 9.08 µM). Further, the MIC was 0.25 µg/mL (≈ 0.688 µM) in [3]; 0.06 µg/mL (≈ 0.165 µM) in data set [4]; 0.12 µg/mL (≈ 0.33 µM) in data set [5]; 0.06 µg/mL (≈ 0.165 µM) in data set [6]; 0.03 µg/mL (≈ 0.0826 µM) in data set [7]; 0.12 µg/mL (≈ 0.33 µM) in data set [11]. The MIC in data set [12] was determined as 0.5 µg/mL (≈ 1.38 µM); in [13], 0.12 µg/mL (≈ 0.33 µM); in [14], 0.25 µg/mL (≈ 0.688 µM); in [15] it was 1 µg/mL (≈ 2.75 µM); in [16] it was 2 µg/mL (≈ 5.5 µM).

Regarding `C[C@H]1[C@H](N)CN1c1c(F)cc2c(=O)c(C(=O)O)cn(-c3ccc(F)cc3)c2c1Cl`, the “Log k'” value in data set [2] came to 0.2581. Moreover, the MIC in data set [3] stood at 0.03 µg/mL (≈ 0.0715 µM); in data set [4] it was 0.03 µg/mL (≈ 0.0715 µM); in data set [5], 0.06 µg/mL (≈ 0.143 µM); in data set [6], 0.06 µg/mL (≈ 0.143 µM); in data set [7] it was 0.03 µg/mL (≈ 0.0715 µM); in [11], 0.06 µg/mL (≈ 0.143 µM). In addition, the MIC stood at 0.25 µg/mL (≈ 0.596 µM) in data set [12]; 0.06 µg/mL (≈ 0.143 µM) in [13]; 0.03 µg/mL (≈ 0.0715 µM) in [14]; 0.25 µg/mL (≈ 0.596 µM) in data set [15]; 0.25 µg/mL (≈ 0.596 µM) in data set [16]. The ED50 in data set [8] worked out at 3.6 mg/kg; in [9], 37.9 mg/kg; in data set [10], 1.3 mg/kg.

`C[C@@H]1[C@@H](CN)CN1c1c(F)cc2c(=O)c(C(=O)O)cn(C3CC3)c2c1F`: in [1], the AUC is 2300 ng·h/mL. For the same compound, the “Log k'” value in [2] was -0.0397. The MIC in data set [3] was 0.25 µg/mL (≈ 0.688 µM); in data set [4] it was 0.06 µg/mL (≈ 0.165 µM); in data set [5], 0.06 µg/mL (≈ 0.165 µM); in data set [6] it was 0.06 µg/mL (≈ 0.165 µM); in data set [7], 0.12 µg/mL (≈ 0.33 µM); in data set [11] it was 0.25 µg/mL (≈ 0.688 µM). The MIC was 0.25 µg/mL (≈ 0.688 µM) in [12]; 0.12 µg/mL (≈ 0.33 µM) in [13]; 0.12 µg/mL (≈ 0.33 µM) in data set [14]; 0.25 µg/mL (≈ 0.688 µM) in [15]; 0.5 µg/mL (≈ 1.38 µM) in data set [16]. The ED50 in data set [8] was 31 mg/kg; in [9], 70 mg/kg; in data set [10], 20 mg/kg.

In the case of `CCNC[C@H]1CN(c2c(F)cc3c(=O)c(C(=O)O)cn(C4CC4)c3c2F)[C@@H]1C`, in data set [1], the AUC is 11800 ng·h/mL. The “Log k'” value in data set [2] is 0.025. Besides, the MIC stood at 0.25 µg/mL (≈ 0.639 µM) in data set [3]; 0.12 µg/mL (≈ 0.307 µM) in data set [4]; 0.25 µg/mL (≈ 0.639 µM) in data set [5]; 1 µg/mL (≈ 2.55 µM) in data set [6]; 0.06 µg/mL (≈ 0.153 µM) in [7]; 0.5 µg/mL (≈ 1.28 µM) in [11]. In addition, the MIC in data set [12] came to 0.5 µg/mL (≈ 1.28 µM); in [13], 0.25 µg/mL (≈ 0.639 µM); in data set [14], 0.25 µg/mL (≈ 0.639 µM); in [15], 2 µg/mL (≈ 5.11 µM); in data set [16], 4 µg/mL (≈ 10.2 µM). Besides, the results for the ED50 in data set [8], in data set [9] and in [10] were 4.7 mg/kg, 61 mg/kg and 37.5 mg/kg, respectively.

`C[C@H]1[C@H](N)CN1c1cc2c(cc1F)c(=O)c(C(=O)O)cn2-c1ccc(F)cc1` returned an AUC in data set [1] of 16900 ng·h/mL. In addition, the “Log k'” value in data set [2] was determined as 0.0755. Besides, the MIC was 0.25 µg/mL (≈ 0.649 µM) in data set [3]; 0.06 µg/mL (≈ 0.156 µM) in [4]; 0.12 µg/mL (≈ 0.311 µM) in [5]; 0.06 µg/mL (≈ 0.156 µM) in [6]; 0.015 µg/mL (≈ 0.0389 µM) in data set [7]; 0.06 µg/mL (≈ 0.156 µM) in [11]. In addition, the MIC is 0.25 µg/mL (≈ 0.649 µM) in [12]; 0.25 µg/mL (≈ 0.649 µM) in data set [13]; 0.25 µg/mL (≈ 0.649 µM) in data set [14]; 0.5 µg/mL (≈ 1.3 µM) in data set [15]; 1 µg/mL (≈ 2.59 µM) in data set [16]. Besides, the ED50 was 2.9 mg/kg in [8], 109 mg/kg in data set [9] and 7.5 mg/kg in data set [10].

`CC[C@H]1[C@@H](N)CN1c1cc2c(cc1F)c(=O)c(C(=O)O)cn2C1CC1` registered an AUC in [1] of 3600 ng·h/mL. In addition, the “Log k'” value in [2] is given as 0.1708. Further, the solubility in [17] is 42.2 µg/mL (≈ 122 µM). Further, the MIC in data set [3] is 0.25 µg/mL (≈ 0.724 µM); in data set [4], 0.015 µg/mL (≈ 0.0434 µM); in data set [5], 0.12 µg/mL (≈ 0.347 µM); in data set [6], 0.12 µg/mL (≈ 0.347 µM); in data set [7] it was 0.015 µg/mL (≈ 0.0434 µM); in [11], 0.25 µg/mL (≈ 0.724 µM). In addition, the MIC amounted to 0.25 µg/mL (≈ 0.724 µM) in [12]; 0.25 µg/mL (≈ 0.724 µM) in data set [13]; 0.25 µg/mL (≈ 0.724 µM) in [14]; 4 µg/mL (≈ 11.6 µM) in data set [15]; 2 µg/mL (≈ 5.79 µM) in [16].
